In the library only some 2.5% were active in any assay of this set; here they are far more common.
SENP7 block = blocks the human protease SENP7. recombinant SENP7, Z-RLRGG-aminoluciferin luminescence, 40 min. inhibition, % at 5 µM. hit rate 1.5% among 330,000;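 active means inhibition above about 50% at the single test dose, limit read from the data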
Target sequence (Q9BQF6 706-1050 limits assumed): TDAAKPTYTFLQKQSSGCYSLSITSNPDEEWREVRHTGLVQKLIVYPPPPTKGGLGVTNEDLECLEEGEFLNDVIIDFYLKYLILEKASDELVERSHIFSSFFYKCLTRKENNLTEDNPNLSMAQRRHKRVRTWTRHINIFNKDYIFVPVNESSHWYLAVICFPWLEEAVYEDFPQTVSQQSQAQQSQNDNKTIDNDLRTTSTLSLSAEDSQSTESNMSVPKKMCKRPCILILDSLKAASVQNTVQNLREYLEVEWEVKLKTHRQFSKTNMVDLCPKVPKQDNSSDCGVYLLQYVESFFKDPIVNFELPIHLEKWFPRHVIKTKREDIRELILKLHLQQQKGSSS
SENP8 block-1 = inhibitors of human SENP8 protease; Q96LD8; recombinant SENP8, Nedd8 substrate fluorescence; inhibition, % at 20 µM; hit rate 0.64% among 360,000; AID 602440; in the data active means inhibition mostly above about 40%, no sharp cut-off; inactive means mostly below about 27%
SENP1 inh = blocks the human SENP1 SUMO protease catalytic domain. hit rate 0.21% among 360,000. AID 624204. recombinant SENP1 catalytic domain, CyPet-SUMO1-YPet FRET cleavage. inhibition, % at 10 µM. Q9P0U3;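 active means inhibition at least 30% at 10 µM, raw YFP signal under a set limit, fluorescence ratio 0.5 to 1.5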
Target sequence (Q9P0U3 419-644 limits assumed): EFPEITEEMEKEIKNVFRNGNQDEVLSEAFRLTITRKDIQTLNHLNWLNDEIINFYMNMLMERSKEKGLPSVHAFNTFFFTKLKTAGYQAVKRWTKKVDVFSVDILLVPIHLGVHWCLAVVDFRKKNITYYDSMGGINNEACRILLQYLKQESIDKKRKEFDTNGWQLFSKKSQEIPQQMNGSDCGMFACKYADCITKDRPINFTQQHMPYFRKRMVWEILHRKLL
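Assay system – human recombinant His6-tagged SENP1 catalytic domain enzyme · Input – SENP1 enzyme, 20 pM final · Buffer or medium – Tris pH 8 buffer plus EDTA, NaCl, BME, BSA, NP40, catalase · Schedule – 50 min reaction at room temperature · Technique – FRET read of cyan and yellow fluorescence · Control set – no-enzyme wells low, DMSO-plus-enzyme wells high control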
SENP8 block-2 = inhibitors of human SENP8 protease. purified SENP8, Z-RLRGG-aminoluciferin cleavage, luminescence. Q96LD8. inhibition, % at 10 µM. hit rate 1.2% among 330,000. AID 2540; in the data active means inhibition above about 50%
SENP6 block = blocks the human protease SENP6; Recombinant SENP6 catalytic domain, aminoluciferin luminescence; AID 2599; inhibition, % at 10 µM; hit rate 1.8% among 330,000;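 active means inhibition above about 50% at the single tested dose, limit read from the data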
SENP8 confirm = human SENP8 inhibition, confirmed | AID 488912 | Recombinant SENP8, Z-RLRGG-aminoluciferin luminescence, 60 min | inhibition, % at 12.5 µM | hit rate 40% among 6,200 | shares compounds with SENP7 block;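 active means mean inhibition across replicates above about 50%, limit read from the data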
SENP6 confirm = human SENP6 inhibition, confirmed; shares compounds with SENP7 block; recombinant SENP6, Z-RLRGG-aminoluciferin luminescence; inhibition, % at 12.5 µM; hit rate 58% among 6,200; AID 488915
SENP7 confirm = confirmation of human SENP7 protease inhibitors; recombinant SENP7, Z-RLRGG-aminoluciferin luminescence, 40 min; hit rate 69% among 6,200; AID 488917; shares compounds with SENP7 block; inhibition, % at 12.5 µM
Casp3 SENP sel = selectivity test for SENP inhibitors: human caspase-3 inhibition | inhibition, % at 12.5 µM | hit rate 60% among 6,200 | shares compounds with SENP7 block | purified caspase-3, Z-DEVD-aminoluciferin luminescence, 60 min;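 active means mean inhibition above about 50%, limit read from the data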
Luc interf = counter-screen for SENP inhibitors: luminescence interference | hit rate 39% among 6,200 | inhibition, % at 12.5 µM | Pre-incubated SENP8/Z-RLRGG-aminoluciferin, luciferase luminescence interference | shares compounds with SENP7 block | AID 488919;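 active means mean inhibition above about 50% when retested at one dose, limit read from the data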
Hits are given with their value; - = inactive; . = no result given.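 How the source made its calls, unless noted: active means mean inhibition above about 50% in the one-dose retest (limit read from the data); inactive means the rest.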

SMILES	SENP7 block	SENP8 block-1	SENP1 inh	SENP8 block-2	SENP6 block	SENP8 confirm	SENP6 confirm	SENP7 confirm	Casp3 SENP sel	Luc interf
CC(=O)Oc1cccc(/C=C2\Sc3ccccc3C2=O)c1	83.0	-	-	89.3	90.5	75.4	93.9	68.5	-	-
Cc1c(C(=O)O)[nH]c2c1C(=O)CC(c1ccc(Cl)cc1)C2 (stereo not given)	90.4	-	-	-	-	-	-	-	-	-
CCOc1ccc(OCC(=O)Nc2nccs2)cc1	98.0	-	-	94.9	97.1	96.8	96.8	101.9	98.1	87.7
O=C(c1cc(-c2ccc(Cl)cc2Cl)on1)N1CCCCCC1	54	-	-	55	73	62	60	82	-	-
Cc1ccc(CSc2nnc(SCC(=O)N/N=C/c3c(C)nn(-c4ccccc4)c3C)s2)cc1	55	-	-	-	75	-	-	-	-	-
Cc1ccc(NC(=O)N2CCc3ccccc3C2)cc1C	-	-	-	-	-	.	.	.	.	.
COc1ccc(/C=N/Nc2nc(C(=O)O)cs2)cc1	96.5	-	-	95.7	92.9	97.1	97.6	102.1	63.2	97.6
Cc1nnsc1S(=O)c1ccccc1Cl (stereo not given)	-	-	-	-	-	.	.	.	.	.
CC(=O)c1ccc(NC(=O)COC(=O)c2ccccc2N=Nc2ccc(N(C)C)cc2)cc1	-	-	-	-	-	.	.	.	.	.
COc1ccc(C2=NN(C(C#N)c3ccc(OC)c(OC)c3)C(c3ccccc3)C2)cc1 (stereo not given)	65	-	-	-	75	-	-	-	-	-
Cc1ccc(NC(=O)CC2C(=O)NC3CCCCC3N2C(=O)c2ccc(F)cc2)cc1C (stereo not given)	-	-	-	-	54	-	-	-	-	-
Cc1ccccc1-c1nc(-c2ccc(NC(=O)c3cccs3)cc2)no1	51	-	-	-	-	-	-	-	-	-
CCCN(C(=O)c1cccc(-n2cccc2)c1)c1c(N)n(Cc2ccccc2)c(=O)[nH]c1=O	-	-	-	-	-	.	.	.	.	.
O=C(O)c1ccc(-c2nc(-c3ccccc3Cl)cs2)cc1	94.3	-	-	95.5	97.5	98.1	98.9	102.3	97.2	93.4
Cc1ccc(NC(=O)c2sc3ccccc3c2Cl)nc1	92.9	-	-	62.9	72.5	-	-	-	-	-
Cc1ccc(C(=O)/C=C/Nc2ccc3c(c2)OCO3)cc1	60	-	-	-	-	-	-	-	-	-
COc1ccc(CNC(=O)c2c(C)oc3c2C(=O)c2ccccc2C3=O)cc1	-	64.3	-	-	66.4	-	60.6	-	70.4	-
COc1cc(/C=C2\OC(=O)c3c(OC)cccc32)ccc1O	-	-	-	-	64.4	-	-	82.3	57.8	68.4
CC(C)COc1ccc(/C=C2/Sc3ccccc3C2=O)cc1	95.0	-	-	94.3	96.1	-	-	-	-	-
O=C(/C=C/Nc1ccccc1Br)c1ccccn1	100.0	-	-	95.8	96.9	-	99.6	103.2	96.9	89.3
CCN(CC)C(=O)Cn1cc(C(=O)C(=O)N2CCN(C)CC2)c2ccccc21	-	-	-	-	-	.	.	.	.	.
COc1ccc(NC(=O)Cn2nc(C(=O)O)c3ccccc3c2=O)cc1Cl	-	-	-	-	-	.	.	.	.	.
CN(C)c1ccc(/C=N\NC(=O)c2cccc3cc[nH]c23)cc1	85	-	-	76	86	84	82	95	80	64
COc1ccc(C(=O)O/N=C(\N)c2ccccc2)cc1	100	-	-	97	97	99	100	103	98	98
Cc1nc(N)nc(Nc2ccc(C#N)cc2)c1Br	-	-	-	-	-	.	.	.	.	.
SMILES	SENP7 block	SENP8 block-1	SENP1 inh	SENP8 block-2	SENP6 block	SENP8 confirm	SENP6 confirm	SENP7 confirm	Casp3 SENP sel	Luc interf
O=C(Nc1ccc(N2CCCCCC2)cc1)c1ccccc1Cl	-	-	-	-	-	.	.	.	.	.
CC(=O)N1CCN(C(=S)NC(=O)c2ccc(S(=O)(=O)N3CCOCC3)cc2)CC1	-	-	-	-	-	.	.	.	.	.
O=C(NCCc1c[nH]c2ccccc12)C(=O)Nc1cc2c3c(c1)CC(=O)N3CCC2	-	-	-	-	-	.	.	.	.	.
Cc1ccc([C@H]2C[C@H](n3cc(-c4ccc(F)cc4)nn3)[C@@H](O)CN2CC2CCCCC2)cc1	.	-	-	.	.	.	.	.	.	.
COc1ccc(NC(=O)CN2C(=O)NC(C)(c3ccccc3)C2=O)cc1Cl (stereo not given)	-	-	-	-	-	.	.	.	.	.
Cc1ccnc(NC(=O)COc2ccc3c(c2)CCC3)c1	94	-	-	94	82	87	86	98	91	84
Oc1c(Br)cc(Cl)cc1C=Nc1ccc(N2CCOCC2)cc1	-	-	-	-	-	.	.	.	.	.
O=C1C=C(Nc2ccccc2)C(=O)c2ccccc21	82	-	-	80	90	-	-	-	-	-
Cc1nnsc1C(=O)Nc1ccc(Cl)cc1	-	-	-	-	-	.	.	.	.	.
CC(C)(C)c1ccc(C(=O)O/N=C(\N)c2ccccc2)cc1	95	-	-	90	93	96	96	102	92	-
CCc1cccc(NC(=O)Cc2ccc(OC)c(OC)c2)c1	-	-	-	-	-	.	.	.	.	.
Cc1cc(C(=O)COC(=O)C2=NNC(=O)CC2)c(C)n1-c1ccccc1	-	-	-	-	-	.	.	.	.	.
COc1ccc(C(=O)Nc2ccc3ncccc3c2)cc1	87	-	-	79	81	-	86	98	89	-
O=C1/C(=C/c2ccccc2)CCC1C1CCCC1 (stereo not given)	64	-	-	-	73	-	-	-	-	-
Cc1ccnc(NC(=O)c2ccc(OCC3CCCO3)cc2)c1 (stereo not given)	83	-	-	75	84	82	82	97	94	61
COc1ccc(C)c2sc(=NC(=O)c3ccccc3)n(C)c12	99	-	-	-	-	-	78	85	90	-
O=C(NCc1ccc(F)cc1)c1ccc2c(c1)S(=O)(=O)c1ccccc1C2=O	-	-	-	-	-	.	.	.	.	.
Cc1ccc(/C(N)=N/OC(=O)c2ccco2)cc1	95	-	-	89	73	76	95	102	91	68
O=C1/C(=C/c2cccs2)Sc2ccccc21	92.9	-	-	81.5	86.2	-	-	58.0	-	-
CCOc1ccc(C(=O)COC(=O)c2cc(=O)[nH]c3ccccc23)cc1	53	-	-	-	-	-	-	-	-	-
N=c1oc2ccccc2cc1C(=O)Nc1ccc(F)cc1	.	-	-	.	.	.	.	.	.	.
Cn1c(O)c(N=NC(=O)CNC(=O)c2cccnc2)c2ccccc21	-	-	-	-	-	.	.	.	.	.

Bioassay records deposited in PubChem by Sanford-Burnham Center for Chemical Genomics.
